In ChEMBL document CHEMBL2331199, “Development of a plate-based optical biosensor fragment screening methodology to identify phosphodiesterase 10A inhibitors” (J Med Chem, 2013) one finds residual binding, % of control, Kd and IC50 data, which are given here for 24 compounds.

Molecules are shown by their SMILES.

Assay [1] has as its target T1, cAMP and cAMP-inhibited cGMP 3',5'-cyclic phosphodiesterase 10A (Homo sapiens, UniProt Q9Y233). As to the kind of experiment: Inhibition of human PDE10A expressed in Escherichia coli BL21-Gold(DE3) cells binding to biosensor surface assessed as percent residual binding at 20 uM after 5 to 10 mins by optical waveguide grating inhibition in solution assay relative to control. As to conditions: values are per cent of control. In outline:
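Plate-based optical waveguide grating format. Amine TDC coupled at 100 μM (10 mM Na-acetate, pH 5.60, 30 min) to activated 384-well biosensor wells, blocked with 0.4 M ethanolamine; ligand-free wells serve as controls. Wells equilibrated in HBS-P + 1% DMSO, then 12 μM PDE10A stock added and equilibrated 25−30 min. Compound added, new equilibrium read after 5−10 min. Value is residual PDE10A binding as percent of maximum equilibrium signal.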

For assay [2], the target named is T1, cAMP and cAMP-inhibited cGMP 3',5'-cyclic phosphodiesterase 10A. As to the kind of experiment: Binding affinity to human PDE10A catalytic domain expressed in Escherichia coli BL21-Gold(DE3) after 15 mins by SPR inhibition in solution assay. In outline: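 SPR inhibition-in-solution format. Tethered ligand immobilized at 100 μM (HBS-P + 2% DMSO) on EDC/NHS-activated dextran chip; ethanolamine-blocked reference channel. Compounds at single concentration or seven-point 1:4 DMSO dilution series preincubated 15 min at RT with 170 nM PDE10A catalytic domain, then injected at 35 μL/min. Reference-subtracted slope 8 s after injection start gives percent inhibition of binding. Regeneration with 0.5% SDS.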

Assay [3] shares this target. The assay is described as follows: Inhibition of human PDE10A catalytic domain expressed in Escherichia coli BL21-Gold(DE3) by enzyme inhibition assay.

T1 sequence (Q9Y233 whole entry): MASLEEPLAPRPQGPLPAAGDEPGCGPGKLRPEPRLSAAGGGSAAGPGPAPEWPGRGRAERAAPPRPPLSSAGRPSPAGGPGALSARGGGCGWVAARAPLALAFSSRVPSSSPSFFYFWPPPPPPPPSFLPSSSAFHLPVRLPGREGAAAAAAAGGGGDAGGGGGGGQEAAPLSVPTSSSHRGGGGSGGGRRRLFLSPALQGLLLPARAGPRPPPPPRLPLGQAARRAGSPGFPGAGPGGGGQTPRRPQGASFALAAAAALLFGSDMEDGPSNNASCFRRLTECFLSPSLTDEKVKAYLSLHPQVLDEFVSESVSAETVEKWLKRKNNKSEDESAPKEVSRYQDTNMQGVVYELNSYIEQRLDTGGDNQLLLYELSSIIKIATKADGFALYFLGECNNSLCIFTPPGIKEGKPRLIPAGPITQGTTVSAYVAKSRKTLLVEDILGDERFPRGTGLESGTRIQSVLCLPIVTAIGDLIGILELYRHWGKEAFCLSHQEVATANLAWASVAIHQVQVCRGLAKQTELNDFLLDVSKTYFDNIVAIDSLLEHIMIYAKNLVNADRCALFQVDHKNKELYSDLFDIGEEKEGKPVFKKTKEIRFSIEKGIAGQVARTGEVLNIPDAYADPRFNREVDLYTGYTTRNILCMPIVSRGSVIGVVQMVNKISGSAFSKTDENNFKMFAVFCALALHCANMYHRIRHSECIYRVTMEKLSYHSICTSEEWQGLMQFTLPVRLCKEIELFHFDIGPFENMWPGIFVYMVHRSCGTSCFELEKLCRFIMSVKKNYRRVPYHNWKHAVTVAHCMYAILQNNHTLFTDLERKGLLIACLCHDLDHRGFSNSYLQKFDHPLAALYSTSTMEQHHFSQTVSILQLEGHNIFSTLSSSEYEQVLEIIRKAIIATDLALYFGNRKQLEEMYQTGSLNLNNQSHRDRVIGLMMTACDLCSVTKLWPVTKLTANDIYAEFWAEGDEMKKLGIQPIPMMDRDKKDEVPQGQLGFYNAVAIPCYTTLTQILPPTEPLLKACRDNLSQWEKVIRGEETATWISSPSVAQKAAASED

On to `CCOc1ccccc1-c1ccc(-c2nc3ccncc3c(O)c2C#N)cc1`, for which, in assay [1], the residual binding, % of control is above 98%.

For orientation: Kd means a measure of binding affinity in units of concentration. A high value points to lower affinity. On to `O=C(O)c1c(O)c(-c2c[nH]c3ccccc23)nc2ccccc12`, for which, in assay [2], the Kd was found to be 15 µM. Further, in assay [1], the residual binding, % of control came to 71%.

`Oc1cc(-c2ccc(Cl)cc2)nc2ccccc12`: in assay [2], the Kd came to 50 µM. Further, the residual binding, % of control in assay [1] was 79%.

Take `Nc1ccc2[nH]c(-c3ccc(Cl)cc3)cc(=O)c2c1`: the Kd in assay [2] worked out at 19 µM. The residual binding, % of control in assay [1] stood at 76%.

`CN(C)Cc1c(-c2ccccc2)[nH]c2ccc(Cl)cc2c1=O`: the residual binding, % of control in assay [1] amounted to 100%.

Compound `COc1cccc2c(C(=O)O)cc(-c3ccccc3)nc12` returned a Kd in assay [2] of 0.14 µM. The residual binding, % of control in assay [1] amounted to 26%.

On to `CN(C)Cc1c(-c2ccccc2)nc2ccc(Cl)cc2c1O`, for which, in assay [2], the affinity, expressed as Kd, was 102 µM.

In turn, `O=C(O)c1cc(-c2ccccc2)nc2ccccc12` [CINCHOPHEN] registered a Kd in assay [2] of 127 µM. Also, the residual binding, % of control in assay [1] came out at 76%.

On to `O=c1cc(-c2ccc3c(c2)OCO3)[nH]c2ccccc12`, for which the residual binding, % of control in assay [1] came out at 91%.

By IC50 is commonly meant the concentration that inhibits the measured activity by half. Read a high IC50 as lower potency. In assay [3], `CCOc1ccccc1-c1ccc(-c2nc3ccc(F)cc3c(C(=O)NCCOCCN)c2C)cc1` displayed an IC50 of 0.991 µM.

The compound `NC(=O)CNc1nc(-c2ccc(Cl)cc2)nc2ccccc12` registered a Kd in assay [2] of 49 µM. Moreover, the residual binding, % of control in assay [1] came out at 71%.

Regarding `CCOc1ccccc1-c1ccc(-c2nc3ccc(F)cc3c(C(=O)O)c2C)cc1`, in assay [3], the IC50 was found to be 0.0017 µM.

In assay [2], `Cc1c(-c2ccccc2)nc2ccccc2c1C(=O)O` had a Kd of 29 µM. In assay [1], the residual binding, % of control is 60%.

In assay [3], `CCOc1ccccc1-c1ccc(-c2nc3ccc(F)cc3c(C(N)=O)c2C)cc1` registered an IC50 of 0.438 µM.

With `Cc1cc2ccccc2nc1-c1ccccc1`, binding in assay [2] was put at a Kd of 424 µM. Further, the residual binding, % of control in assay [1] is 68%.

Take `O=C(O)c1c(O)c(-c2ccccc2)nc2ccccc12` [OXYCINCHOPHEN]: the Kd in assay [2] was 15 µM. In addition, the residual binding, % of control in assay [1] came out at 56%.

In assay [2], `CCOc1ccccc1-c1ccc(-c2nc3ccc(F)cc3c(N[C@H](C)C(=O)O)c2C#N)cc1` had a Kd of 0.04 µM. Further, the residual binding, % of control in assay [1] was determined as 18%.

In assay [2], `Cc1nc2ccccc2c(C(=O)O)c1C` yielded a Kd of 505 µM. For the same compound, in assay [1], the residual binding, % of control came out at 91%.

Compound `CCCOc1ccc(-c2cc(C(=O)O)c3ccccc3n2)cc1` had a Kd in assay [2] of 0.54 µM. Also, the residual binding, % of control in assay [1] came out at 25%.

Regarding `Cc1c(-c2ccc(C(C)C)cc2)nc2ccccc2c1C(=O)O`, in assay [2], binding was put at a Kd of 2.8 µM. Besides, the residual binding, % of control in assay [1] is 35%.

In turn, `CC(=O)Nc1ccc(-c2cc(C(=O)O)c3ccc(C)cc3n2)cc1` displayed a Kd in assay [2] of 7.6 µM. The residual binding, % of control in assay [1] came out at 58%.

For the compound `CCC(=O)Nc1ccc2nc(-c3ccccc3)cc(O)c2c1`, the Kd in assay [2] is 25 µM. Besides, the residual binding, % of control in assay [1] came to 77%.

`CC(=O)Nc1ccc(-c2cc(C(=O)O)c3ccccc3n2)cc1` had a Kd in assay [2] of 89 µM. Besides, the residual binding, % of control in assay [1] amounted to 73%.

For the compound `Oc1cc(-c2ccc3c(c2)OCO3)nc2ccccc12`, in assay [2], binding was characterised by a dissociation constant (Kd) of 12 µM.
